# Assay results as given in the RNAGym collection of RNA variant scans (doi:10.1126/science.aae0568).
# Variants at the floor of the assay were thinned out.
# B1: tRNA (parent)
# chain: GUUCCGUUGGCGUAAUGGUAACGCGUCUCCCUCCUAAGGAGAAGACUGCGGGUUCGAGUCCCGUACGGAACG
# Variants of: B1
# Assay: yeast fitness relative to wild type (ratio to wild type); higher = fitter; tRNA-Arg(CCU), competitive growth, 37 C, YPD
# In short: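 Gene amplicons from the start population and from each of six end populations were read by 100-nucleotide paired-end sequencing. Those end populations came from pooled Saccharomyces cerevisiae strains carrying tRNA-Arg(CCU) gene variants at the native locus, competed in YPD at 37°C for 24 hours. Fitness relative to wild type was worked out from changes in genotype frequencies. Genotypes needed ≥ 100 starting reads, and estimates < 0.5 were set to 0.5.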
row,Variant,yeast fitness
1,C11A G25C C29U A65C A70U,0.541
2,C11G C29U A36C A42G,0.718
3,C11G A15U C24G A40G C62U A70C,0.614
4,C11G A21U U26C,≤ 0.5
5,C11G G17A C24U C29G,0.6
6,C11A U47G,0.542
7,C11A G38A U53A G63A G68A,0.635
8,C11G C29U C66A,≤ 0.5
9,C11G A15G C33G A37G U54A,≤ 0.5
10,C11G C31A C55U,≤ 0.5
11,C11G C34A A45G U54A,≤ 0.5
12,C11G A36C A45G A57C C61G,≤ 0.5
13,C11G A21G A40G,≤ 0.5
14,C11G C27U A36U A37U G41C A43C C49G C62G,0.604
15,C11G A15U C24G A40G C62U,≤ 0.5
16,C11A U19G A36G U54C C66U A69C,≤ 0.5
17,C11G G12A C31G A69C,≤ 0.5
18,C11A U19C C60U,≤ 0.5
19,C11G G17C U35C C49U C66U,≤ 0.5
20,C11G A65C C66G,≤ 0.5
21,C11G C22G C33G,0.59
22,C11A G17C A21U,≤ 0.5
23,C11G G18C C27A C66U,0.636
24,C11G A15U C24G A40G G51A C60U G67A,≤ 0.5

row,Variant,yeast fitness
1,C11G A36C A57C C66G,≤ 0.5
2,C11A U13C G23C U32G C34A,≤ 0.5
3,C11A U13C C49U U54C C61G C66U,0.64
4,C11G A36C G68C,≤ 0.5
5,C11G C30U A37C C55G A65G,≤ 0.5
6,C11G C29A U35C A43C,≤ 0.5
7,C11G C31A G39A,≤ 0.5
8,C11G A20U C30G C66U,≤ 0.5
9,C11A U32A,≤ 0.5
10,C11A G38C,0.586
11,C11A G38A,0.579
12,C11G C30A A42C C61A,≤ 0.5
13,C11G A15C G50C,≤ 0.5
14,C11G A15U,0.594
15,C11G A20G C49G,≤ 0.5
16,C11G C30U A37U,≤ 0.5
17,C11A U19A C29A U32A G48C C55G,≤ 0.5
18,C11G A14C A15C A40C A70C,≤ 0.5
19,C11G C29A C31G C46A C60G,0.614
20,C11G C27U A43C A65U,≤ 0.5
21,C11G C31A A42G A43G G68C,≤ 0.5
22,C11A U13A A20G,0.561
23,C11G C24G G51C,0.611
24,C11G C33U G68C,≤ 0.5

row,Variant,yeast fitness
1,C11A U19G A36G,0.521
2,C11G C27U C33G G52A,≤ 0.5
3,C11G C24U A57G G68C,≤ 0.5
4,C11G C49A,0.522
5,C11G C49U,0.631
6,C11G C34U U35A C55U,0.59
7,C11G A15G U26A U32A G38A A40C G52A,≤ 0.5
8,C11G C24G A57G,≤ 0.5
9,C11G C30U C31A A40U C49A,≤ 0.5
10,C11G A36C G38U G56A,≤ 0.5
11,C11G A42C U47A G63C A69C,≤ 0.5
12,C11A G23A C30U C31G,≤ 0.5
13,C11G A15G C22A U26A C55G,≤ 0.5
14,C11G A15U C24G A40G,≤ 0.5
15,C11G C27U A36U G48C C49U,0.717
16,C11A U19G,0.669
17,C11G A14C A37C G44C C61G G63C,≤ 0.5
18,C11G G18C C49A A70C,≤ 0.5
19,C11G C29G U32G G38A U53C,≤ 0.5
20,C11G A14G A15U G23C G68C,≤ 0.5
21,C11G C30U A37C C46U A57C,≤ 0.5
22,C11G C29U A69U,0.543
23,C11A G23C G39C C61A C62G A65U,≤ 0.5
24,C11G C49U C62U A70U,≤ 0.5

row,Variant,yeast fitness
1,C11A U16C A21G,≤ 0.5
2,C11G A21G A40G G58A C62G,≤ 0.5
3,C11G A14G A37G G44A,≤ 0.5
4,C11G C29U G52A,≤ 0.5
5,C11A U28A C61G C62G,0.556
6,C11G A45C,0.59
7,C11G A45U,0.666
8,C11A U16C A21G C55A,≤ 0.5
9,C11A G48A,0.642
10,C11G C31G C55G C60A,≤ 0.5
11,C11G A21U G39C G44A U47A,≤ 0.5
12,C11G G18A G23A,≤ 0.5
13,C11A G41A A45U C55A,≤ 0.5
14,C11A U16C A21G G68A,≤ 0.5
15,C11A U47C G51C,≤ 0.5
16,C11A G63A,0.681
17,C11A U28C C29U C34G A36G,≤ 0.5
18,C11A G39A C61U C62A,0.624
19,C11G A42G U54C A57C,≤ 0.5
20,C11G C27G A70G,≤ 0.5
21,C11G C24G C62U,0.528
22,C11A U26A U54A,≤ 0.5
23,C11G A42U,0.608
24,C11G A42C,0.636

row,Variant,yeast fitness
1,C11G A42G,0.649
2,C11G C24U U28C G51A,≤ 0.5
3,C11A G18A G67A,≤ 0.5
4,C11G A36C C46G C60G,0.68
5,C11G A21G G50A U64A,≤ 0.5
6,C11G C27A C34G,≤ 0.5
7,C11A U16C C31U A69U,≤ 0.5
8,C11G A36U A42G A43C,0.527
9,C11G C29G C55A U64C,≤ 0.5
10,C11A G51A,0.618
11,C11G A36C G41A C66U,≤ 0.5
12,C11G A14U C24A C61A,≤ 0.5
13,C11G A14C C24G A36C G68A,0.584
14,C11A G52C,0.596
15,C11G A20C C24U A36C U47A,0.61
16,C11A U26G,0.599
17,C11G A45U U64C,≤ 0.5
18,C11G G12A C61G G68A,0.556
19,C11G C30G C31G U32A G56A,≤ 0.5
20,C11G A20U C24A G25C A70G,≤ 0.5
21,C11A G38A U53A,0.543
22,C11G A14U C34A A57G,0.642
23,C11G A14U G48C,0.58
24,C11G C30A U35A,≤ 0.5

row,Variant,yeast fitness
1,C11G C29U C61A,≤ 0.5
2,C11A G41A G67U G68C,0.567
3,C11G A43U A45G U47C,≤ 0.5
4,C11A U32A A70U,≤ 0.5
5,C11G A14G G41A,≤ 0.5
6,C11A G25C C29U A65U,≤ 0.5
7,C11A G25A A43G A65C,≤ 0.5
8,C11A U32A C33U,0.548
9,C11A G23C U32G C34A,≤ 0.5
10,C11G G17C A40G,≤ 0.5
11,C11G A42U A43C C55A C66A,≤ 0.5
12,C11G C49U G68U,≤ 0.5
13,C11A G25C C29U U54C A65C A70U,≤ 0.5
14,C11G C55G A57C C66U,≤ 0.5
15,C11G C30G A65C,≤ 0.5
16,C11G C27G,≤ 0.5
17,C11G C22G C27G C62U,0.578
18,C11A G44C C46A U53A G63C,0.866
19,C11G A15C C62G,≤ 0.5
20,C11G C31G A42U A65C,0.602
21,C11A G51C C66G,0.713
22,C11G A36G G52A,≤ 0.5
23,C11G A21G C34G A40C,≤ 0.5
24,C11G A21G A40G A69U,≤ 0.5

row,Variant,yeast fitness
1,C11G C33G A37U A45U,0.64
2,C11G C33G,≤ 0.5
3,C11G G12C U54A C60A A69C,0.557
4,C11G A36C,≤ 0.5
5,C11G A15U A21G G38C,0.604
6,C11G C29U C46G,≤ 0.5
7,C11G A70C,0.776
8,C11A U64A,0.635
9,C11G A14G G39C C55U,≤ 0.5
10,C11A U16C,0.644
11,C11G A14C G23C G41C,0.531
12,C11A G23C C33U A43U A45C G58A A69C,≤ 0.5
13,C11G C49U C62U,0.535
14,C11G C29A U54A A57U,≤ 0.5
15,C11G A15C C30U U53A C61G,≤ 0.5
16,C11G C27U C34U,≤ 0.5
17,C11G C62U A65U,0.525
18,C11G A15U G38A C46G G56C,≤ 0.5
19,C11G C22A C46G,≤ 0.5
20,C11G C29U U35C C66A,≤ 0.5
21,C11G C27A A36G G38A A65C,≤ 0.5
22,C11A G18A C46U,0.61
23,C11G A14U A36U G38C C55U G56C,≤ 0.5
